# Experimental data reported in ChEMBL document CHEMBL4513216, “Probing the Open Global Health Chemical Diversity Library for Multistage-Active Starting Points for Next-Generation Antimalarials” (ACS Infect Dis, 2020).
# Experiment: Toxicity liver stage against HepG2, at 10uM
# Type: cell-based
# Design: test concentration 10 uM, cell line HepG2-A16-CD81EGFP
# Settings: human, HepG2-A16-CD81EGFP cells; read-out: INHIBITION
# In short: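 Uninfected HepG2-A16-CD81EGFP cells, 3 × 10^3 per well, 1536-well, plated on prespotted compound at 10 μM final, parasite-free screening media added to match infected plates; puromycin 10 μM positive, DMSO 0.5% negative; run in parallel with 48 h PbLuc assay at 37 °C, 5% CO2; viability by CellTiter-Glo luminescence, normalized to controls.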
row,SMILES,cytotoxicity at 10 µM
1,CSc1nnc(N(CCC#N)CCC#N)s1,8.95%
2,CCCS(=O)(=O)NC(C)C(=O)NCc1ccc(N2CCCC2)nc1 (stereo not given),-11.8%
3,COc1ccc(CN2CC[C@H](c3nnc(-c4ccco4)o3)C2)cc1,0.0623%
4,Cc1cc(C)cc(NC(=O)c2cnc(N3CCN(C)CC3)nc2C)c1,-15.5%
5,CCOC(=O)C1CC2(CCOCC2)N2CCC(=O)N12 (stereo not given),2.39%
6,COC1CN(C(=O)COC(C)=O)CCC(=O)N(C)c2ccccc21 (stereo not given),-3.03%
7,COc1ccccc1N1CCN(c2nc(N)nc3[nH]cnc23)CC1,2.77%
8,Cc1c(C(=O)N2CCNC(=O)C2)sc2nc[nH]c(=O)c12,0.709%
9,CCOc1ccc(S(=O)(=O)NCCCc2ccc(N(C)C)cc2)cc1F,-5.67%
10,COC(=O)c1ccc(C(=O)N2CCC(c3nnc(C)s3)CC2)cc1,4.95%
11,CNC(=O)c1ccc2c(OC)n(C)nc2c1,-2.43%
12,O=C(NCCc1ccncc1)[C@H]1C[C@@H]2CCN(c3nncs3)C[C@H]2O1,4.36%
13,CCn1cc(NC(=O)C2CCC(=O)N2Cc2ccco2)cn1 (stereo not given),-0.607%
14,COc1cccc(O[C@H]2CCN(c3nc(C)cc(C)n3)CC[C@@H]2O)c1,2.58%
15,Cc1ccc(S(=O)(=O)N2CC[C@@H]3C[C@H](NC(=O)c4ccncc4)[C@@H]32)cc1,0.385%
16,CC(C)c1ccc(CC2(C)Cc3cc(CC(=O)O)ccc3O2)cc1 (stereo not given),6.65%
17,Cn1ncc2ccc(C3CCCN(Cc4cccs4)C3)nc21 (stereo not given),1.88%
18,COCc1ccc(C(=O)N2CCC(c3cc4ncc(C)nc4[nH]3)C2)cc1 (stereo not given),-25.6%
19,COc1ccccc1Oc1cncc(C2CCCN(CC(N)=O)C2)n1 (stereo not given),-15.5%
20,Cc1nccc(C2CCCCN2Cc2ccccc2)n1 (stereo not given),-28.2%
21,Cc1noc(C)c1-c1cc(C2CCNCC2)ccn1,-16.6%
22,CCc1cc(C(=O)N2CCC(c3cc4ncccc4cn3)CC2)on1,-13%

row,SMILES,cytotoxicity at 10 µM
1,Cc1ccccc1CNC(=O)c1ccccc1-n1cc(CN)cn1,-21%
2,Cc1cccnc1C(=O)N1C[C@@H]2CC[C@H](Oc3cccc(F)c3)[C@@H]2C1,0.297%
3,CN1CCCC1c1ccnc(C(=O)N(C)C2CCCCC2)c1 (stereo not given),-21.5%
4,CN(C)C(=O)C1CN(Cc2ccsc2)CCN(S(C)(=O)=O)C1 (stereo not given),14.4%
5,Cn1cc(CN2CCCC(CCCc3ccccn3)(C(N)=O)C2)cn1 (stereo not given),-24.5%
6,CNC(=O)C1(c2cnccn2)CCCN1C(=O)c1ccc(OC)cc1 (stereo not given),-12.9%
7,Cc1ncccc1Oc1nccnc1C1CCCN(C(C)C)C1 (stereo not given),-10.1%
8,COc1ccc(-n2cnc(Cl)c2CO)cc1,2.49%
9,O=C(Nc1cnn(CC(F)F)c1)c1cccc(-n2cnnn2)c1,6.01%
10,CN(CCCOc1ccccc1)Cc1nccn1C,2.07%
11,Cc1ccc(C(=O)NC2CCN(C(C)C)C2)c(=O)[nH]1 (stereo not given),5.26%
12,NC(=O)C1CCCN1C(=O)c1cc(C2CC2)nc2ccc(F)cc12 (stereo not given),1.75%
13,COc1cccc(C2CCCN2C(=O)c2ccc(=O)n(C)c2)c1 (stereo not given),-1.72%
14,Cc1nc(CNC(=O)NCC(F)(F)F)oc1C,-1.72%
15,O=C(NC1CCS(=O)(=O)c2ccccc21)c1cccs1 (stereo not given),-0.0399%
16,CC(C)(CNC(=O)C1CCCN1S(C)(=O)=O)N1CCOCC1 (stereo not given),2.72%
17,Cc1noc(C)c1NS(=O)(=O)c1cc(Cl)c(Cl)c(C(=O)O)c1,4.86%
18,CCOCCC1(CNC(=O)c2ccncc2Cl)CCC1,5.38%
19,COC(=O)NCC(=O)NCC(C)(C)c1cccc(Br)c1,-3.01%
20,CCNC(=O)COc1ccc(C(=O)NC(C)CCc2ccco2)cc1 (stereo not given),12.2%
21,CC(C)c1noc(CCC(=O)NC(C)c2nnc3n2CCC3)n1 (stereo not given),2.59%
22,CCS(=O)(=O)N1CCC(NCC2CNc3cc(C)nn3C2)CC1 (stereo not given),0.286%

row,SMILES,cytotoxicity at 10 µM
1,Cc1ccc(C)c(CC(=O)NC2(C#N)CCOCC2)c1,6.31%
2,CCN(C1CCN(c2cccc(F)c2C(C)=O)CC1)S(C)(=O)=O,5.17%
3,CC(C)C1CCCN1C(=O)c1ccc(-n2ncc(C#N)c2N)cc1 (stereo not given),-1.89%
4,CCSc1ccc(C(=O)N2CCCCC2C(=O)N2CCCC2)cn1 (stereo not given),10.5%
5,O=C(CCc1ccncc1)Nc1ccc(OCC2CCOCC2)cc1,-2.98%
6,O=C(c1ccc(F)c(F)c1)N1CCCCC1c1nc[nH]n1 (stereo not given),-7.47%
7,COCCC(=O)N1CCCC1c1cccc(C)c1C (stereo not given),5.79%
8,C=C(C)CN1C(=O)CC(Cc2ccc(F)cc2)C1=O (stereo not given),1.62%
9,CCN(C(=O)CN1CCCC1c1cccs1)c1ccccc1C (stereo not given),3.7%
10,CCCN1CCC(Nc2nc(CC)ns2)CC1,-2.59%
11,COCc1cccc(C(=O)N(C)Cc2ncc(C)c(OC)c2C)c1,-13.1%
12,O=C(Nc1ccccn1)C1CCN(Cc2cccc3c2OCCO3)CC1,-0.586%
13,CC(C)C(=O)N1CCC(NCc2c(C(C)C)nn(C)c2N(C)C)CC1,5.21%
14,O=C1CCN(CCCS(=O)(=O)c2ccc(Cl)cc2)CCN1,2.43%
15,CC(C)(C)OC(=O)N1CSC[C@@H]1C(=O)NCc1ccsc1,8.77%
16,CCC(C)N(C)CCNC(=O)NCc1cccc(-n2cncn2)c1 (stereo not given),-8.1%
17,Cc1nc(C)n(C2CCCN(C(=O)CCc3ccncc3)C2)n1 (stereo not given),-5.23%
18,CCN1CC[C@@H]2OC[C@H](C(=O)NCc3cccs3)C[C@@H]2C1,-106%
19,Cn1ncc2c1C(COCC1CC1)CN(Cc1ccco1)C2 (stereo not given),-78.6%
20,Cn1ccc(C(=O)NC2CCC23CCN(C(=O)N2CCCC2)CC3)c1 (stereo not given),2.01%
21,Cc1cc2nc(C3CCCCC3)c(-c3ccnc(NCCO)n3)cn2n1,-0.0295%
22,Cc1cc(C(=O)N2CCC3(CC2)c2nc[nH]c2CCN3CC(C)C)no1,11.1%

row,SMILES,cytotoxicity at 10 µM
1,COC(=O)c1ccc(CNC2CC(=O)N(Cc3cccc(F)c3)C2)cc1 (stereo not given),4.43%
2,COCc1nnc(C(=O)N(C)Cc2cnc3ccccn23)o1,1.69%
3,CCn1cncc1C1CC(=O)Nc2c1c(C)nn2C (stereo not given),-0.557%
4,CC(C)N1CC(C(=O)N2CCc3c(nc(CC4CC4)[nH]c3=O)C2)CC1=O (stereo not given),-8.25%
5,Cc1cccc2[nH]c(C3CCN(C(=O)c4cnc[nH]c4=O)CC3)nc12,2.75%
6,CCNc1ncc(C(=O)NCCNc2ccncc2C)cn1,-6.83%
7,COc1cccc(C(=O)N2C[C@@H](CN(C)CCO)[C@@H](CO)C2)c1C,-4.17%
8,CN1CCCN(C[C@@H]2CN(c3nc(C(N)=O)cs3)C[C@@H]2CO)CC1,2.67%
9,CC(=O)NCCNC(=O)CCn1c(C)cc2ccccc21,6.26%
10,CCC[C@H]1CN(C(=O)Cn2ccccc2=O)C[C@@H]1NS(C)(=O)=O,11.1%
11,O=C(CCCc1ccc(Cl)cc1)N1CCC(c2nnc[nH]2)CC1,18.3%
12,CN(C)CCOc1cccc(CN2CCCC3(C2)CN(C)C(=O)O3)c1 (stereo not given),-5.82%
13,CCCc1cc(C(=O)N[C@H](C)[C@@H](O)c2ccc(O)cc2)n(C)n1,1.48%
14,Cc1cc(C)cc(N2CCN(C(=O)C3CN(C)C(=O)N3)CC2=O)c1 (stereo not given),-5.13%
15,Cc1nsc(NC(=O)N2CCN(Cc3ccccc3F)C(=O)C2)n1,-4.25%
16,N#Cc1ccccc1CN1CCC(c2nccn2CC2CCC2)CC1,-10.1%
17,COCCn1cnnc1C(C)NC(=O)c1[nH]c2c(C)cc(C)cc2c1C (stereo not given),-9.11%
18,CC[C@@]1(O)CCN(C(=O)c2ccc(-n3cnnc3)cc2)C[C@H]1O,3.86%
19,Cc1cccc2c1nc(CCO)n2-c1ccc(NS(C)(=O)=O)nc1,2.34%
20,CCNC(=O)N1CCC(Nc2nccc(NCC)n2)CC1,-3.6%
21,CC(C)NCC1(O)CCCN(CCC2CCCCC2)C1=O (stereo not given),-2.53%
22,CCC(C(=O)NC(C)(C)C)n1ccc2ncccc2c1=O (stereo not given),3.69%

row,SMILES,cytotoxicity at 10 µM
1,Nc1nnc(CCCNC(=O)c2ccc(C3CCCNC3)cc2)s1 (stereo not given),-1.28%
2,Cc1nc(NCCSc2cnn[nH]2)c2cccnc2n1,2.98%
3,CN1CCCC2(CCN(c3cccc(C#N)n3)C2)C1=O (stereo not given),3.61%
4,O=C1CCC(=O)N1c1nn(Cc2ccccc2Cl)cc1Cl,-6.69%
5,COCCCNC(=O)CN(C)C(=O)c1ccccc1O,-7.04%
6,Cc1ccc2oc(C(=O)N3CCCC(n4ccnc4C)C3)cc2n1 (stereo not given),-3.37%
7,COCc1ccccc1CNCc1c(C(C)C)nn(C)c1N(C)C,-7.83%
8,N#Cc1ccc(F)c(CN2CCCC2Cn2cccn2)c1 (stereo not given),-7.69%
9,CCc1ccc(O)c(C(=O)NC2CCN(C(=O)OC)CC2)c1,1.89%
10,CC(Cn1ccnc1)NC(=O)C1(c2ccc(F)cc2)CC1 (stereo not given),-9.62%
11,Cc1nc(C2CCN(Cc3ncc[nH]3)CC2)no1,-28%
12,Cc1nocc1C(=O)N1CCOC2(COCCN(C(C)C)C2)C1 (stereo not given),10%
13,Cc1nc2c(cc1C(=O)O)CCN(Cc1ccsc1)CC2,9.62%
14,c1cncc(N2CCCn3nnc(COCC4CC4)c3C2)c1,5.5%
15,CN(C)C(=O)N1CCC2(CC1)CCN(Cc1ccccn1)C2=O,2.05%
16,Cc1noc(C)c1CN1C[C@@H](N(C)Cc2ccco2)[C@H]2OCCC[C@H]21,-70.9%
17,CN(C)S(=O)(=O)N1CCC[C@]2(C[C@@H](Oc3ncccc3F)CO2)C1,-82.2%
18,CC(=O)N1CCOCC2(CCN(Cc3ccc(C)s3)CC2)C1,-5.39%
19,CN(C)CCN1CCCC12CCN(C(=O)c1cccn1C)CC2,-2.03%
20,c1csc(CN2CCn3c(Cn4cncn4)cnc3C2)c1,-71.7%
21,c1csc(CN2CCc3nnc(COc4cncnc4)n3CC2)c1,2.49%
22,CN(C)S(=O)(=O)N1C[C@H]2CC[C@@H](C1)N(Cc1ccc3c(c1)OCCO3)C2,4.52%
